The values below come from ChEMBL document CHEMBL4118256, “Second Generation of Mannich Base-Type Derivatives with in Vivo Activity against Trypanosoma cruzi” (J Med Chem, 2018).

In data set [1] the test system is Mus musculus. Put plainly: Hepatotoxicity in Balb/c mouse infected with Trypanosoma cruzi MHOM/Pe/2011/Arequipa DTU 5 trypamastigotes assessed as increase in ratio of serum AST to GOT level at […], po once daily for 5 consecutive days starting from day 75 post infection measured on day 127 post infection by biochemical analysis relative to control. As to conditions: in vivo. The class given is toxicity, organism-based.

In data set [2] the test system is Mus musculus. The data set can be described thus: Hepatotoxicity in Balb/c mouse infected with Trypanosoma cruzi MHOM/Pe/2011/Arequipa DTU 5 trypamastigotes assessed as increase in ratio of serum ALT to GPT level at […], po once daily for 5 consecutive days starting from day 10 post infection measured on day 127 post infection by biochemical analysis relative to control. The class given is toxicity, organism-based. The following applies: in vivo.

Data set [3] deals with Mus musculus. The data set can be described thus: Nephrotoxicity in Balb/c mouse infected with Trypanosoma cruzi MHOM/Pe/2011/Arequipa DTU 5 trypamastigotes assessed as increase in urea level in serum at […], po once daily for 5 consecutive days starting from day 10 post infection measured on day 16 post infection by biochemical analysis relative to control. Format: toxicity, organism-based. As to conditions: in vivo.

The subject of data set [4] is Mus musculus. Put plainly: Nephrotoxicity in Balb/c mouse infected with Trypanosoma cruzi MHOM/Pe/2011/Arequipa DTU 5 trypamastigotes assessed as increase in urea level in serum at […], po once daily for 5 consecutive days starting from day 10 post infection measured on day 127 post infection by biochemical analysis relative to control. The following applies: in vivo. Format: toxicity, organism-based.

For data set [5], the system named is Mus musculus. Put plainly: Hepatotoxicity in Balb/c mouse infected with Trypanosoma cruzi MHOM/Pe/2011/Arequipa DTU 5 trypamastigotes assessed as change in ratio of serum […] to GPT level at 100 mg/kg, po once daily for 5 consecutive days starting from day 10 post infection measured on day 127 post infection by biochemical analysis relative to control. The class given is toxicity, organism-based. The following applies: in vivo.

For data set [6], the system named is Mus musculus. Put plainly: Hepatotoxicity in Balb/c mouse infected with Trypanosoma cruzi MHOM/Pe/2011/Arequipa DTU 5 trypamastigotes assessed as decrease in alkaline phosphatase level at […], po once daily for 5 consecutive days starting from day 75 post infection measured on day 81 post infection by biochemical analysis relative to control. As to conditions: in vivo. Also on record: scale not given: the % may be the effect or the level left. The class given is toxicity, organism-based. The method in brief: (§1)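 Serum clinical chemistry in Arequipa-infected female BALB/c mice. Oral 20 mg·kg-1 per day for 5 days, started day 10 or day 75 pi. Samples taken at day 16 pi or day 81 pi, and on necropsy day. Markers: CK-MB and LDH (U/L), AST, ALT and alkaline phosphatase (U/L), total bilirubin. Results scored relative to infected untreated controls; uninfected reference n = 15.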

Data set [7] concerns Trypanosoma cruzi. Put plainly: Antitrypanosomal activity against Trypanosoma cruzi MHOM/Pe/2011/Arequipa DTU 5 trypamastigotes infected in Balb/c mouse assessed as reduction in parasitaemia reactivation in muscle tissue at 100 mg/kg, po pretreated once daily for 5 consecutive days starting from day 75 post infection followed by cyclophosphamide-induced immunosuppression on day 100 post infection every 4 days for a maximum of 3 doses measured on day 127 post infection by PCR method. The class given is functional. Also noted: scale not given: the % may be the effect or the level left.

Data set [8] has as its system Trypanosoma cruzi. Put plainly: Antitrypanosomal activity against Trypanosoma cruzi MHOM/Pe/2011/Arequipa DTU 5 trypamastigotes infected in Balb/c mouse assessed as reduction in parasitaemia reactivation in adipose tissue at 100 mg/kg, po pretreated once daily for 5 consecutive days starting from day 10 post infection followed by cyclophosphamide-induced immunosuppression on day 100 post infection every 4 days for a maximum of 3 doses measured on day 127 post infection by PCR method. Format: functional. Also on record: scale not given: the % may be the effect or the level left. As to conditions: pooled result: one value given for 9 cell lines, strains, targets or settings. The method in brief:
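Necropsy on day 127 pi after oral treatment and cyclophosphamide immunosuppression. Tissue DNA was amplified by PCR targeting the ~300 bp T. cruzi SOD gene, 200 nM each primer, 30 cycles with 55.5 °C annealing. Products run on 2 % agarose; positive organs counted out of six mice.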

The test system of data set [9] is Mus musculus. The data set can be described thus: Hepatotoxicity in Balb/c mouse infected with Trypanosoma cruzi MHOM/Pe/2011/Arequipa DTU 5 trypamastigotes assessed as decrease in ratio of serum ALT to GPT level at […], po once daily for 5 consecutive days starting from day 10 post infection measured on day 127 post infection by biochemical analysis relative to control. Format: toxicity, organism-based. Also noted: scale not given: the % may be the effect or the level left. The following applies: in vivo.

Data set [10] has as its system Trypanosoma cruzi. The data set can be described thus: Antitrypanosomal activity against Trypanosoma cruzi MHOM/Pe/2011/Arequipa DTU 5 trypamastigotes infected in Balb/c mouse assessed as reduction in parasitaemia level at 20 mg/kg, po once daily for 5 consecutive days starting from day 10 post infection measured on day 23 post infection by Neubauer chamber method relative to control. The class given is functional. Also on record: scale not given: the % may be the effect or the level left. The method in brief: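 Six female BALB/c mice per group, infected i.p. with 5 x 10^5 Arequipa bloodstream trypomastigotes in PBS. Oral dosing once daily for 5 days from day 10 pi, 20 mg·kg-1 per day in aqueous 5 % DMSO/0.5 % HPMC, vehicle to controls. Blood trypomastigotes counted in a Neubauer chamber (parasites·mL-1); means ± SD.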

The subject of data set [11] is Mus musculus. The data set can be described thus: Nephrotoxicity in Balb/c mouse infected with Trypanosoma cruzi MHOM/Pe/2011/Arequipa DTU 5 trypamastigotes assessed as decrease in uric acid level in serum at 20 mg/kg, po once daily for 5 consecutive days starting from day 10 post infection measured on day 16 post infection by biochemical analysis relative to control. Format: toxicity, organism-based. Also noted: scale not given: the % may be the effect or the level left. As to conditions: in vivo.

Data set [12] has as its system Mus musculus. Put plainly: Nephrotoxicity in Balb/c mouse infected with Trypanosoma cruzi MHOM/Pe/2011/Arequipa DTU 5 trypamastigotes assessed as decrease in uric acid level in serum at 20 mg/kg, po once daily for 5 consecutive days starting from day 75 post infection measured on day 81 post infection by biochemical analysis relative to control. The following applies: in vivo. Also on record: scale not given: the % may be the effect or the level left. The class given is toxicity, organism-based.

Data set [13] relates to Mus musculus. The data set can be described thus: Hepatotoxicity in Balb/c mouse infected with Trypanosoma cruzi MHOM/Pe/2011/Arequipa DTU 5 trypamastigotes assessed as increase in ratio of serum AST to GOT level at 20 mg/kg, po once daily for 5 consecutive days starting from day 10 post infection measured on day 16 post infection by biochemical analysis relative to control. The class given is toxicity, organism-based. As to conditions: in vivo.

For data set [14], the system named is Mus musculus. Put plainly: Hepatotoxicity in Balb/c mouse infected with Trypanosoma cruzi MHOM/Pe/2011/Arequipa DTU 5 trypamastigotes assessed as increase in ratio of serum ALT to GPT level at 20 mg/kg, po once daily for 5 consecutive days starting from day 10 post infection measured on day 16 post infection by biochemical analysis relative to control. The following applies: in vivo. The class given is toxicity, organism-based.

Data set [15] deals with Mus musculus. The data set can be described thus: Hepatotoxicity in Balb/c mouse infected with Trypanosoma cruzi MHOM/Pe/2011/Arequipa DTU 5 trypamastigotes assessed as change in ratio of serum ALT to GPT level at 20 mg/kg, po once daily for 5 consecutive days starting from day 10 post infection measured on day 127 post infection by biochemical analysis relative to control. Format: toxicity, organism-based. As to conditions: in vivo. The method in brief: as §1

Data set [16] concerns Mus musculus. The data set can be described thus: Hepatotoxicity in Balb/c mouse infected with Trypanosoma cruzi MHOM/Pe/2011/Arequipa DTU 5 trypamastigotes assessed as increase in total bilirubin level at 20 mg/kg, po once daily for 5 consecutive days starting from day 75 post infection measured on day 127 post infection by biochemical analysis relative to control. Format: toxicity, organism-based. The following applies: in vivo.

Data set [17] deals with Mus musculus. Put plainly: Hepatotoxicity in Balb/c mouse infected with Trypanosoma cruzi MHOM/Pe/2011/Arequipa DTU 5 trypamastigotes assessed as increase in alkaline phosphatase level at 20 mg/kg, po once daily for 5 consecutive days starting from day 10 post infection measured on day 16 post infection by biochemical analysis relative to control. As to conditions: in vivo. The class given is toxicity, organism-based.

For data set [18], the system named is Mus musculus. Put plainly: Hepatotoxicity in Balb/c mouse infected with Trypanosoma cruzi MHOM/Pe/2011/Arequipa DTU 5 trypamastigotes assessed as change in alkaline phosphatase level at 20 mg/kg, po once daily for 5 consecutive days starting from day 10 post infection measured on day 127 post infection by biochemical analysis relative to control. Format: toxicity, organism-based. As to conditions: in vivo. The method in brief:
as §1

As to `COc1ccc(C(=O)CCN2CCN(c3ccc([N+](=O)[O-])cc3)CC2)cc1`, the Activity result is given as “<= 20%” in data set [1] and “<= 30%” in data set [2].
As to `COc1ccc(C(=O)CCN2CCN(c3ccc(F)cc3)CC2)cc1`, the Activity entry was “<= 30%” in [3], “<= 10%” in data set [4], below 10% in [5] and “<= 10%” in data set [6].
As to `COc1ccc(C(=O)CCN2CCN(c3ccc(Cl)cc3)CC2)cc1`, the Activity in [7] is reported as 78%; in [8], 89%; in data set [9], “<= 10%”.
Take `O=C(Cn1ccnc1[N+](=O)[O-])NCc1ccccc1` [BENZNIDAZOLE]: the Activity is on record as 70% in data set [10]; above 40% in data set [11]; above 40% in data set [12]; above 40% in data set [13]; above 40% in data set [14]; below 10% in data set [15]. For the same compound, the figures for the Activity result in data set [16], in data set [17] and in data set [18] were “<= 20%”, “<= 20%” and below 10%, respectively.
